Data taken from ChEMBL document CHEMBL1914364, “3-bromohomofascaplysin A, a fascaplysin analogue from a Fijian Didemnum sp. ascidian” (Bioorg Med Chem, 2011).

How the values were obtained:
Plasmodium falciparum [1] = assay: Antimalarial activity against chloroquine- and mefloquine-resistant Plasmodium falciparum W2-Mef infected in human O-positive erythrocytes assessed as inhibition of ring-stage parasite growth after 48 hrs; format: functional, organism-based
How it was run: (§1)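 Asynchronous W2-Mef cultures kept at 5% hematocrit in RPMI-1640-based malaria medium. Drugs were diluted in ½ log10 steps from 10 μM to 0.33 nM and grown in triplicate for 48 hr. Cells were stained 40 min with Hoechst 33342, thiazole orange, DiIC1-5 and propidium iodide, then read by flow cytometry; DNA/RNA levels assign ring, trophozoite and schizont stages. IC50 is taken from mean parasite counts relative to drug-free control wells.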

L6 = assay: Cytotoxicity against rat L6 cells; format: cell-based
Plasmodium falciparum [2] = assay: Antimalarial activity against chloroquine- and mefloquine-resistant Plasmodium falciparum W2-Mef infected in human O-positive erythrocytes assessed as inhibition of schizonts growth after 48 hrs; format: functional, organism-based; how it was run: as §1
Plasmodium falciparum [3] = assay: Antimalarial activity against chloroquine- and mefloquine-resistant Plasmodium falciparum W2-Mef infected in human O-positive erythrocytes after 48 hrs; format: functional, organism-based; how it was run: as §1
Plasmodium falciparum [4] = assay: Antimalarial activity against chloroquine- and mefloquine-resistant Plasmodium falciparum W2-Mef infected in human O-positive erythrocytes assessed as inhibition of trophozoites growth after 48 hrs; format: functional, organism-based; how it was run: as §1
Plasmodium falciparum [5] = assay: Antimalarial activity against chloroquine- and pyrimethamine-resistant Plasmodium falciparum K1; format: functional, organism-based
[6] = Ratio of MIC for rat L6 cells to MIC for Plasmodium falciparum
Plasmodium falciparum [7] = assay: Ratio of IC50 for chloroquine- and mefloquine-resistant Plasmodium falciparum W2-Mef trophozoites to IC50 for chloroquine- and mefloquine-resistant Plasmodium falciparum W2-Mef ring-stage parasite; format: functional
Plasmodium falciparum [8] = assay: Ratio of IC50 for chloroquine- and mefloquine-resistant Plasmodium falciparum W2-Mef schizonts to IC50 for chloroquine- and mefloquine-resistant Plasmodium falciparum W2-Mef ring-stage parasite; format: functional

SMILES | IC50 (Plasmodium falciparum [1]) | Activity (L6) | IC50 (Plasmodium falciparum [2]) | IC50 (Plasmodium falciparum [3]) | IC50 (Plasmodium falciparum [4]) | IC50 (Plasmodium falciparum [5]) | Ratio [6] | Ratio IC50 (Plasmodium falciparum [7]) | Ratio IC50 (Plasmodium falciparum [8])
O=C1c2ccccc2-[n+]2ccc3c([nH]c4ccccc43)c21.[Cl-] [FASCAPLYSIN CHLORIDE] | 7.82 nM | 2.5 µg/mL | 65.2 nM | 48.2 nM | 401 nM | 160 nM | 50 | – | –
CC(=O)C[C@]1(O)c2ccccc2-[n+]2ccc3c([nH]c4ccccc43)c21.[Cl-] [HOMOFASCAPLYSINE A] | 0.55 nM | 1.1 µg/mL | 94 nM | 105 nM | 252 nM | 38 nM | 50 | 450 | 170
C[C@@H]1CC[C@H]2[C@@H](C)C(=O)O[C@@H]3O[C@@]4(C)CC[C@@H]1[C@]32OO4 [ARTEMISININ] | 5.92 nM | – | 5.91 nM | 6.25 nM | 6.46 nM | – | – | – | –
CC(=O)C[C@]1(O)c2ccc(Br)cc2-[n+]2ccc3c([nH]c4ccccc43)c21 | 574 nM | – | 765 nM | 805 nM | 1190 nM | – | – | – | –
